Values after ≈ are worked out from the molar mass of the structure shown.
Columns and labels:
Aspergillus niger [1] = assay: Antifungal activity against Aspergillus niger MTCC 282 by conventional broth microdilution method; type: functional
Outline: (§1)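 Tube broth microdilution. Compounds were diluted in DMSO from a 2000 μg/mL stock. The primary screen used 500, 250 and 200 μg/mL, and actives were retested at 100, 62.5, 50 and 25 μg/mL. Tubes were incubated overnight. MIC was the lowest concentration with no visible growth (at least 99% inhibition). Clear tubes were subcultured overnight at 37 °C.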

Aspergillus clavatus = assay: Antifungal activity against Aspergillus clavatus MTCC 1323 by conventional broth microdilution method; type: functional; outline: as §1
Candida albicans [2] = assay: Antifungal activity against Candida albicans MTCC 227 by conventional broth microdilution method; type: functional; outline: as §1
Escherichia coli [3] = assay: Antibacterial activity against Escherichia coli MTCC 443 by conventional broth microdilution method; type: functional; outline: as §1
Streptococcus pyogenes [4] = assay: Antibacterial activity against Streptococcus pyogenes MTCC 442 by conventional broth microdilution method; type: functional; outline: as §1
Pseudomonas aeruginosa [5] = assay: Antibacterial activity against Pseudomonas aeruginosa MTCC 1688 by conventional broth microdilution method; type: functional; outline: as §1
Staphylococcus aureus [6] = assay: Antibacterial activity against Staphylococcus aureus MTCC 96 by conventional broth microdilution method; type: functional; outline: as §1
HeLa = assay: Cytotoxicity against human HeLa cells after 24 hrs by MTT assay; type: cell-based
Outline: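 HeLa cells were grown in MEM with 10% FBS, 1% glutamine and gentamicin under humidified 5% CO2. 1.0 × 10^4 cells were exposed to 1–100 μM compound (0.1% DMSO in medium) for 24 h at 37 °C. MTT at 1 mg/mL was added for 5 h at 37 °C, formazan was dissolved in DMSO, and A540 was read. Run in triplicate; IC50 reported.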

Escherichia coli [7] = assay: Ratio of chloramphenicol MIC to compound MIC for Escherichia coli MTCC 443; type: functional
Streptococcus pyogenes [8] = assay: Ratio of chloramphenicol MIC to compound MIC for Streptococcus pyogenes MTCC 442; type: functional
Pseudomonas aeruginosa [9] = assay: Ratio of chloramphenicol MIC to compound MIC for Pseudomonas aeruginosa MTCC 1688; type: functional
Staphylococcus aureus [10] = assay: Ratio of chloramphenicol MIC to compound MIC for Staphylococcus aureus MTCC 96; type: functional
Candida albicans [11] = assay: Ratio of ketoconazole MIC to compound MIC for Candida albicans MTCC 227; type: functional
Aspergillus niger [12] = assay: Ratio of ketoconazole MIC to compound MIC for Aspergillus niger MTCC 282; type: functional

| SMILES | MIC (Aspergillus niger [1]) | MIC (Aspergillus clavatus) | MIC (Candida albicans [2]) | MIC (Escherichia coli [3]) | MIC (Streptococcus pyogenes [4]) | MIC (Pseudomonas aeruginosa [5]) | MIC (Staphylococcus aureus [6]) | IC50 (HeLa) | Ratio (Escherichia coli [7]) | Ratio (Streptococcus pyogenes [8]) | Ratio (Pseudomonas aeruginosa [9]) | Ratio (Staphylococcus aureus [10]) | Ratio (Candida albicans [11]) | Ratio (Aspergillus niger [12]) |
| --- | --- | --- | --- | --- | --- | --- | --- | --- | --- | --- | --- | --- | --- | --- |
| CC(=O)N1CCN(c2ccc(OCC3COC(Cn4ccnc4)(c4ccc(Cl)cc4Cl)O3)cc2)CC1 (stereo unspecified) [KETOCONAZOLE] | 50 µg/mL (≈ 94.1 µM) | 50 µg/mL (≈ 94.1 µM) | 50 µg/mL (≈ 94.1 µM) | – | – | – | – | – | – | – | – | – | – | – |
| COc1cccc(NCn2nc(-c3sc(NC(C)=O)nc3C)oc2=S)c1 | 100 µg/mL (≈ 255 µM) | 500 µg/mL (≈ 1280 µM) | 250 µg/mL (≈ 639 µM) | 500 µg/mL (≈ 1280 µM) | 500 µg/mL (≈ 1280 µM) | 500 µg/mL (≈ 1280 µM) | > 1000 µg/mL | – | – | – | – | – | – | – |
| O=C(N[C@H](CO)[C@H](O)c1ccc([N+](=O)[O-])cc1)C(Cl)Cl [CHLORAMPHENICOL] | – | – | – | 50 µg/mL (≈ 155 µM) | 50 µg/mL (≈ 155 µM) | 50 µg/mL (≈ 155 µM) | 50 µg/mL (≈ 155 µM) | – | – | – | – | – | – | – |
| CC(=O)Nc1nc(C)c(-c2nn(CNc3ccccc3C)c(=S)o2)s1 | 500 µg/mL (≈ 1330 µM) | 250 µg/mL (≈ 666 µM) | 500 µg/mL (≈ 1330 µM) | 250 µg/mL (≈ 666 µM) | 250 µg/mL (≈ 666 µM) | 100 µg/mL (≈ 266 µM) | 500 µg/mL (≈ 1330 µM) | – | – | – | – | – | – | – |
| COc1ccccc1NCn1nc(-c2sc(NC(C)=O)nc2C)oc1=S | 250 µg/mL (≈ 639 µM) | 250 µg/mL (≈ 639 µM) | 500 µg/mL (≈ 1280 µM) | 500 µg/mL (≈ 1280 µM) | > 1000 µg/mL | 250 µg/mL (≈ 639 µM) | 500 µg/mL (≈ 1280 µM) | – | – | – | – | – | – | – |
| CC(=O)Nc1nc(C)c(-c2nn(CNc3ccc(F)cc3)c(=S)o2)s1 | 500 µg/mL (≈ 1320 µM) | > 1000 µg/mL | 500 µg/mL (≈ 1320 µM) | 12.5 µg/mL (≈ 32.9 µM) | 25 µg/mL (≈ 65.9 µM) | 12.5 µg/mL (≈ 32.9 µM) | 12.5 µg/mL (≈ 32.9 µM) | > 100 µM | 4 | 2 | 4 | 4 | – | – |
| CC(=O)Nc1nc(C)c(-c2nn(CNc3ccc([N+](=O)[O-])cc3)c(=S)o2)s1 | 250 µg/mL (≈ 615 µM) | 100 µg/mL (≈ 246 µM) | 500 µg/mL (≈ 1230 µM) | 12.5 µg/mL (≈ 30.8 µM) | 25 µg/mL (≈ 61.5 µM) | 12.5 µg/mL (≈ 30.8 µM) | 25 µg/mL (≈ 61.5 µM) | 96.5 µM | 4 | 2 | 4 | 2 | – | – |
| CC(=O)Nc1nc(C)c(-c2nn(CNc3cccc(F)c3)c(=S)o2)s1 | 500 µg/mL (≈ 1320 µM) | > 1000 µg/mL | 500 µg/mL (≈ 1320 µM) | 50 µg/mL (≈ 132 µM) | 100 µg/mL (≈ 264 µM) | 50 µg/mL (≈ 132 µM) | 50 µg/mL (≈ 132 µM) | > 100 µM | – | – | – | – | – | – |
| CC(=O)Nc1nc(C)c(-c2nn(CNc3cccc(C)c3)c(=S)o2)s1 | 500 µg/mL (≈ 1330 µM) | 500 µg/mL (≈ 1330 µM) | 500 µg/mL (≈ 1330 µM) | 250 µg/mL (≈ 666 µM) | 500 µg/mL (≈ 1330 µM) | 500 µg/mL (≈ 1330 µM) | 500 µg/mL (≈ 1330 µM) | – | – | – | – | – | – | – |
| COc1ccc(NCn2nc(-c3sc(NC(C)=O)nc3C)oc2=S)cc1 | 25 µg/mL (≈ 63.9 µM) | 62.5 µg/mL (≈ 160 µM) | 25 µg/mL (≈ 63.9 µM) | 500 µg/mL (≈ 1280 µM) | > 1000 µg/mL | 500 µg/mL (≈ 1280 µM) | 500 µg/mL (≈ 1280 µM) | 98.6 µM | – | – | – | – | 2 | 2 |

Now from value to compound, other results behind:

| MIC (Aspergillus niger [1]) | MIC (Aspergillus clavatus) | MIC (Candida albicans [2]) | MIC (Escherichia coli [3]) | MIC (Streptococcus pyogenes [4]) | MIC (Pseudomonas aeruginosa [5]) | MIC (Staphylococcus aureus [6]) | SMILES | IC50 (HeLa) | Ratio (Escherichia coli [7]) | Ratio (Streptococcus pyogenes [8]) | Ratio (Pseudomonas aeruginosa [9]) | Ratio (Staphylococcus aureus [10]) | Ratio (Candida albicans [11]) | Ratio (Aspergillus niger [12]) |
| --- | --- | --- | --- | --- | --- | --- | --- | --- | --- | --- | --- | --- | --- | --- |
| > 1000 µg/mL | 500 µg/mL (≈ 1320 µM) | 500 µg/mL (≈ 1320 µM) | 250 µg/mL (≈ 659 µM) | 100 µg/mL (≈ 264 µM) | 500 µg/mL (≈ 1320 µM) | 250 µg/mL (≈ 659 µM) | CC(=O)Nc1nc(C)c(-c2nn(CNc3ccccc3F)c(=S)o2)s1 | – | – | – | – | – | – | – |
| 250 µg/mL (≈ 666 µM) | 250 µg/mL (≈ 666 µM) | 500 µg/mL (≈ 1330 µM) | 500 µg/mL (≈ 1330 µM) | > 1000 µg/mL | > 1000 µg/mL | 500 µg/mL (≈ 1330 µM) | CC(=O)Nc1nc(C)c(-c2nn(CNc3ccc(C)cc3)c(=S)o2)s1 | – | – | – | – | – | – | – |
| 100 µg/mL (≈ 246 µM) | 250 µg/mL (≈ 615 µM) | 500 µg/mL (≈ 1230 µM) | 50 µg/mL (≈ 123 µM) | 100 µg/mL (≈ 246 µM) | 50 µg/mL (≈ 123 µM) | 50 µg/mL (≈ 123 µM) | CC(=O)Nc1nc(C)c(-c2nn(CNc3cccc([N+](=O)[O-])c3)c(=S)o2)s1 | > 100 µM | – | – | – | – | – | – |
| 500 µg/mL (≈ 1230 µM) | 500 µg/mL (≈ 1230 µM) | 250 µg/mL (≈ 615 µM) | 500 µg/mL (≈ 1230 µM) | 250 µg/mL (≈ 615 µM) | 250 µg/mL (≈ 615 µM) | 100 µg/mL (≈ 246 µM) | CC(=O)Nc1nc(C)c(-c2nn(CNc3ccccc3[N+](=O)[O-])c(=S)o2)s1 | – | – | – | – | – | – | – |
